# Screening data: PubChem BioAssay, several laboratories
# PREPL inhibitor = PREPL enzyme inhibitors, primary screen, biochemical, fluorescence polarization; Prolyl endopeptidase-like (Homo sapiens), Q4J6C6; recombinant PREPL, fluorescence polarization activity-based probe; inhibition, % at 5.96 µM; 320,000 compounds, 0.68% hits; AID 2751, 2010; in the data active means inhibition above about 43%;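 further: 0% = enzyme with DMSO and 100% = wells lacking enzyme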
# PAFAH1B2 inh = PAFAH1B2 enzyme inhibitors, primary screen, biochemical, fluorescence polarization, human. recombinant PAFAH1B2, FP-rhodamine activity probe. inhibition, % at 3.39 µM. Platelet-activating factor acetylhydrolase IB subunit alpha2 (Homo sapiens), P68402. 340,000 compounds, 1.2% hits;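 active means inhibition above the mean of all tested compounds plus 3 SD, cut at about 24% in these data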;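 further: 0% = enzyme with DMSO and 100% = wells lacking PAFAH1B2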
# PAFAH1B3 inh = PAFAH1B3 enzyme inhibitors, primary screen, biochemical, fluorescence polarization, human. Platelet-activating factor acetylhydrolase IB subunit alpha1 (Homo sapiens), Q15102. recombinant PAFAH1B3, FP-rhodamine probe. inhibition, % at 3.39 µM. 340,000 compounds, 0.28% hits;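 active means inhibition above the screen-wide average of all tested compounds plus 3 SD, cut at about 25% in these data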;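 further: 0% = enzyme with DMSO only and 100% = wells lacking PAFAH1B3 protein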
# PAFAH2 FP inh = PAFAH2 enzyme inhibitors, primary screen, biochemical, fluorescence polarization, human; 340,000 compounds, 0.99% hits; recombinant PAFAH2, FP-rhodamine activity probe; inhibition, % at 3.39 µM; AID 492956, 2010; Platelet-activating factor acetylhydrolase 2, cytoplasmic (Homo sapiens), Q99487;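 active means inhibition above the mean over all tested compounds plus 3 SD, cut at about 30% in these data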;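 further: inhibitors block probe labeling of enzyme so polarization drops; 0% = enzyme with DMSO and 100% = wells lacking PAFAH2 protein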
# pPAFAH FP inh = pPAFAH enzyme inhibitors, primary screen, biochemical, fluorescence polarization, human; Platelet-activating factor acetylhydrolase (Homo sapiens), Q13093; recombinant pPAFAH, FP-rhodamine probe fluorescence polarization; inhibition, % at 3.39 µM; 330,000 compounds, 1.5% hits; AID 463082, 2010;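 active means inhibition above the mean inhibition across the screen plus 3 SD, cut at about 25% in these data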;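 further: inhibitors block binding of the rhodamine activity-based probe so polarization drops; 0% = enzyme with DMSO and 100% = wells lacking pPAFAH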
# Apaf-1 inh = inhibitors of human Apaf-1 apoptosome, primary screen, biochemical, DEVD-Rh110 fluorescence, uHTS; Apoptotic protease-activating factor 1 (Homo sapiens), O14727; reconstituted apoptosome caspase-3 activity; inhibition, % at 20 µM; 330,000 compounds, 0.71% hits; AID 489030, 2010; active means inhibition of at least 40% at 20 µM;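 further: plate controls were DMSO wells for no effect and DEVD-CHO caspase inhibitor wells for full effect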
# Target sequence (O14727 whole entry, looked up): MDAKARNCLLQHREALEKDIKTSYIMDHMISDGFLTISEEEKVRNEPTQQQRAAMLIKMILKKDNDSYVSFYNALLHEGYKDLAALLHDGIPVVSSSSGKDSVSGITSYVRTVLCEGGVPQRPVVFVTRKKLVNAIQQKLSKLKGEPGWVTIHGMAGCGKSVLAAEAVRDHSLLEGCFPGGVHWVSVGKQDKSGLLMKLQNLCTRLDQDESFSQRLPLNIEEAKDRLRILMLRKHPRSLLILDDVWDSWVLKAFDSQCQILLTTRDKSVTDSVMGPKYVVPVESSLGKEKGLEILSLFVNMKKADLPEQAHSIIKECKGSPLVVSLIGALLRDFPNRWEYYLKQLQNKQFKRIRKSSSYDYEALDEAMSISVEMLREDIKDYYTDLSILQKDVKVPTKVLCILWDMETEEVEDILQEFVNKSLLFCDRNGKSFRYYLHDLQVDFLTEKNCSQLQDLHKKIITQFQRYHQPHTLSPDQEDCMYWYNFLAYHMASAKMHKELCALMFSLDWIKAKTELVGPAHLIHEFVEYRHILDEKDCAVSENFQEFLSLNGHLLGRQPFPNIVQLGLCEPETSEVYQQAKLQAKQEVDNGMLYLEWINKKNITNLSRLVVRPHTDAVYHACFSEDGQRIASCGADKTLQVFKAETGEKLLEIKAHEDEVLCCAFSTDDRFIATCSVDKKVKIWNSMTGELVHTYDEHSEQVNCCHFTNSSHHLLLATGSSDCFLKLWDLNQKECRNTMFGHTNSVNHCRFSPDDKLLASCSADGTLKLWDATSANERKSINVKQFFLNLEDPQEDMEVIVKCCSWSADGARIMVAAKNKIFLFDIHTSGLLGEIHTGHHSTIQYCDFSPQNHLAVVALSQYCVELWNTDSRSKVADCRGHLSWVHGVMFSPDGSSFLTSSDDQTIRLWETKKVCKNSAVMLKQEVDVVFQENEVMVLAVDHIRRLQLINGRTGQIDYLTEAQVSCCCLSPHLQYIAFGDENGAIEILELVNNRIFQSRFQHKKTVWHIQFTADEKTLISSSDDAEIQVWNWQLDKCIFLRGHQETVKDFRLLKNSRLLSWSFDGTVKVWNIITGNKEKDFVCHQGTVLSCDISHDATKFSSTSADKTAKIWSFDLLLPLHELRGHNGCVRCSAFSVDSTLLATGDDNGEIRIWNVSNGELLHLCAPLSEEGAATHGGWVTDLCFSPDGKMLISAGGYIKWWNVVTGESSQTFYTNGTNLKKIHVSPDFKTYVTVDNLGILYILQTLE
#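 System: reconstituted apoptosome with Apaf-1, cytochrome c, caspase-9, procaspase-3, dATP; Signal: Rh110 fluorescence intensity; Schedule: 30 min compound preincubation, 50 min activation, room temperature; Reagent: cytochrome c trigger plus (Z-DEVD)2-Rh110 caspase-3 substrate.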
# PAFAH2 confirm = PAFAH2 enzyme inhibitors, confirmation, biochemical, fluorescence polarization, human. shares compounds with PAFAH2 FP inh. recombinant PAFAH2, FP-rhodamine activity probe. inhibition, % at 3.39 µM. 2,300 compounds, 65% hits;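 active means mean inhibition over three repeats above a set limit taken from the earlier primary screen, cut at about 30% in these data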;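 further: inhibitor blocks binding of rhodamine activity probe so polarization falls; 0% = enzyme with DMSO and 100% = wells lacking PAFAH2 protein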
# * = called active by the depositor; . = no result shown. In the library only some 3.5% were active in any assay of this set; here they are far more common.
SMILES,PREPL inhibitor,PAFAH1B2 inh,PAFAH1B3 inh,PAFAH2 FP inh,pPAFAH FP inh,Apaf-1 inh,PAFAH2 confirm
CC(=O)c1ccc(NCC(=O)N2CCN(S(=O)(=O)c3ccccc3)CC2)cc1,14,4,-1,3,3,-1,.
CN(CC(=O)Nc1ccccc1Cl)C(=O)COC(=O)/C=C/c1cccc(C(F)(F)F)c1,15,11,4,2,2,2,.
Cc1ccc(C(=O)OCC(=O)Nc2ccc3c(c2)OCO3)o1,4,4,8,62*,6,9,60*
COc1ccc(OC)c(NC(=O)C2C(C(=O)O)C3(Cl)C(Cl)=C(Cl)C2(Cl)C3(Cl)Cl)c1 (centres undefined),4,6,3,51*,-1,21,40*
COc1ccc(NC(=O)c2cccnc2N2CCOCC2)cc1,15,4,5,2,-1,0,.
COc1ccc(S(=O)(=O)NC2CCCCC2)cc1F,.,9,3,3,.,8,.
O=C(COC(=O)c1ccco1)Nc1ccccc1[N+](=O)[O-],6,3,2,41*,0,-32,28
COc1ccc(-c2nc3ccccc3s2)cc1NC(C)=O,1,1,19,41*,1,6,3
O=C(COC(=O)/C=C/c1ccco1)NCCc1ccccc1,-5,2,12,32*,5,-22,21
COc1cc(/C=C(\C#N)C(=O)N2CCc3ccccc32)ccc1O,7,-2,9,4,3,-2,.
CC(=O)Nc1ccc(S(=O)(=O)N2c3ccc(F)cc3CCC2C)cc1 (centres undefined),-13,9,0,2,4,-11,.
Cc1ccc(N2CC(C(=O)N3CCC(C(=O)Nc4nnc(C(C)C)s4)CC3)CC2=O)cc1 (centres undefined),19,0,6,-4,-3,8,.
C[C@H]1COC(=O)CC/C=C\C[C@H](CC(=O)N(CCO)Cc2ccccc2)C(=O)N1,2,3,7,3,0,-11,.
Cc1ccc(C(=O)N2CCN(c3ncccn3)CC2)c(C)c1,12,-2,3,13,-9,9,.
COc1ccccc1NS(=O)(=O)c1ccc(C(=O)Nc2ncccc2O)cc1,1,6,3,55*,3,-9,46*
O=C(CCS(=O)(=O)c1ccc(Br)cc1)N1CCN(c2ccc(F)cc2)CC1,-30,10,9,39*,5,1,16
O=C(CC12CC3CC(CC(C3)C1)C2)NCC(=O)N1CCCC1,15,8,0,75*,13,1,71*
CCOC(=O)/C=C/C(=O)OCC(=O)Nc1ccc(C)cc1,8,.,.,.,2,10,.
O=C(COC(=O)/C=C/c1ccco1)NCc1ccc(Cl)cc1Cl,2,4,3,77*,7,16,63*
Cc1cc(C)c2c(n1)SCC(=O)N2CC(=O)Nc1cc(F)ccc1F,-6,1,3,0,2,3,.
O=C(COC(=O)/C=C/c1ccccc1)NCc1ccccc1Cl,1,1,14,71*,0,13,70*
OCCCCCNc1ncnc2ccccc12,-9,4,-1,3,-4,5,.
O=C(COC(=O)c1ccco1)Nc1ccc2c(c1)OCO2,9,6,6,63*,7,-4,66*
CC1CC(C)CN(CC(=O)NNC(=O)COc2ccc(Cl)cc2)C1 (centres undefined),18,4,6,21,-3,-2,.
O=C(NCN1C(=O)C2C3C=CC(C3)C2C1=O)Nc1ccccc1O (centres undefined),8,1,-2,-2,-2,12,.
SMILES,PREPL inhibitor,PAFAH1B2 inh,PAFAH1B3 inh,PAFAH2 FP inh,pPAFAH FP inh,Apaf-1 inh,PAFAH2 confirm
N/C(Cc1ccc([N+](=O)[O-])cc1)=N\OC(=O)c1ccco1,7,7,1,39*,1,-16,37*
Cc1ccc(C)c(S(=O)(=O)N2CCN(C(=O)CCc3c[nH]c4ccccc34)CC2)c1,35,8,7,14,3,11,.
CC(=O)c1c(C)[nH]c(C(=O)OCC(=O)Nc2ccc(Cl)c(S(=O)(=O)N(C)C)c2)c1C,-12,-3,0,71*,-2,-6,61*
COc1cccc(N/N=C/c2cccc(Br)c2O)c1,17,7,6,29,8,4,.
Cc1nnc(N/N=C/c2cccc(C(F)(F)F)c2)n1N,3,2,12,-5,4,-1,.
COc1ccc(NC(=O)COC(=O)/C=C/c2ccc(OC)c(S(=O)(=O)N3CCOCC3)c2)cc1,15,-1,3,62*,2,-11,58*
Cc1c(Cl)cnc(NC(=O)COC(=O)/C=C/c2ccco2)c1Cl,.,3,-1,34*,.,9,22
COc1ccc(OC)c(S(=O)(=O)N2CCCC(C(=O)NCc3ccco3)C2)c1 (centres undefined),3,-3,-5,5,-3,2,.
CCOc1cc(/C=C/C(=O)OCC(=O)NCC2CCCO2)cc(Cl)c1OC (centres undefined),23,1,-1,5,4,8,.
Cc1occc1-c1nnc(SCC(=O)Nc2ccccc2)n1C(C)c1ccccc1 (centres undefined),9,2,7,8,4,14,.
CSCCC(NC(=O)COc1cccc2ccccc12)C(=O)O (centres undefined),-11,7,-2,1,8,-12,.
COc1ccc(NS(=O)(=O)c2cc(N=Nc3c(O)[nH]c(=O)[nH]c3=O)ccc2Cl)cc1,4,7,3,7,17,-2,.
O=C1C(=O)N(CCCN2CCOCC2)C(c2ccc(F)cc2)/C1=C(\O)c1ccc2c(c1)OCCO2 (centres undefined),-3,4,1,48*,2,-7,3
COCCOC1CCN(C(=O)C2CCC(=O)N(CCc3ccc(OC)cc3)C2)CC1 (centres undefined),17,1,7,-1,0,-4,.
CC(C)CNC(=O)COC(=O)c1ccc(F)cc1Cl,-2,4,-3,35*,13,-2,19
Cc1ccc(S(=O)(=O)Oc2ccc(/C=N/N=C3/NC(=O)C(CC(=O)O)S3)cc2)cc1 (centres undefined),.,.,.,.,.,7,.
COc1ccccc1/C=C/C(=O)OCC(=O)Nc1ccc2c(c1)OCO2,8,0,7,79*,16,-4,85*
Cc1cccc(NC(=O)COC(=O)c2cccc(S(=O)(=O)N3CCCCCC3)c2)c1,15,3,-6,74*,20,2,63*
